In brackets after ≈: the same amount, converted by molar mass.
Columns and labels:
[1] = test system: Mycobacterium tuberculosis; test: Antimycobacterial activity against Mycobacterium tuberculosis incubated for 7 days by microplate alamar blue assay; assay type: functional; conditions: 168 h, time 7 day
Summary of the method: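 Microplate Alamar Blue readout by fluorescence. MIC is the lowest concentration giving a 90% fluorescence reduction relative to untreated bacterial controls.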

[2] = Binding affinity to N-terminal domain of Mycobacterium tuberculosis ClpC1 expressed in Escherichia coli BL21 (DE3) assessed as dissociation constant by surface plasma resonance assay
Summary of the method: (§1)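 SPR with ClpC1 N-terminal domain or full-length protein. Association and dissociation rate constants (ka, kd) come from global fitting of double-referenced sensorgrams to a 1:1 Langmuir model. KD is calculated as kd/ka.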

[3] = Binding affinity to in full length Mycobacterium tuberculosis ClpC1 expressed in Escherichia coli BL21 (DE3) assessed as dissociation constant by surface plasma resonance assay; summary of the method: as §1

Row | SMILES | MIC90 [1] | Kd [2] | Kd [3]
1 | C/C=C/C[C@@H]1NC(=O)[C@H](CC(C)C)N2C(=O)[C@H](C[C@H](C)[C@H]2O)N(C)C(=O)[C@H](C)NC(=O)[C@H](Cc2ccc(O)c([N+](=O)[O-])c2)NC(=O)[C@H](CC(C)C)N(C)C(=O)[C@H](Cc2cn(C(C)(C)[C@H]3CO3)c3ccccc23)NC1=O | 0.021 µM (≈ 0.0219 µg/mL) | 0.032 µM | 0.031 µM
2 | C/C=C/C[C@@H]1NC(=O)[C@H](CC(C)C)N2C(=O)[C@H](C[C@H](C)[C@@H]2O)N(C)C(=O)[C@H](C)NC(=O)[C@H](Cc2ccc(O)c([N+](=O)[O-])c2)NC(=O)[C@H](CC(C)C)N(C)C(=O)[C@H](Cc2cn(C(C)(C)[C@H]3CO3)c3ccccc23)NC1=O | 0.012 µM (≈ 0.0125 µg/mL) | 0.029 µM | 0.027 µM
3 | C/C=C/C[C@@H]1NC(=O)[C@H](CC(C)C)N2C(=O)[C@H](C[C@@H](C)[C@@H]2O)N(C)C(=O)[C@H](C)NC(=O)[C@H](Cc2ccc(O)c([N+](=O)[O-])c2)NC(=O)[C@H](CC(C)C)N(C)C(=O)[C@H](Cc2cn(C(C)(C)[C@H]3CO3)c3ccccc23)NC1=O | 0.047 µM (≈ 0.049 µg/mL) | 0.186 µM | 0.209 µM
4 | C/C=C/C[C@@H]1NC(=O)[C@H](CC(C)C)N2C(=O)[C@H](C[C@@H](C)[C@H]2O)N(C)C(=O)[C@H](C)NC(=O)[C@H](Cc2ccc(O)c([N+](=O)[O-])c2)NC(=O)[C@H](CC(C)C)N(C)C(=O)[C@H](Cc2cn(C(C)(C)[C@H]3CO3)c3ccccc23)NC1=O | 0.046 µM (≈ 0.0479 µg/mL) | 0.183 µM | 0.178 µM
5 | NNC(=O)c1ccncc1 [ISONIAZID] | 0.463 µM (≈ 0.0635 µg/mL) |  | 
6 | CO[C@H]1/C=C/O[C@@]2(C)Oc3c(C)c(O)c4c(O)c(c(/C=N/N5CCN(C)CC5)c(O)c4c3C2=O)NC(=O)/C(C)=C\C=C\[C@H](C)[C@H](O)[C@@H](C)[C@@H](O)[C@@H](C)[C@H](OC(C)=O)[C@@H]1C [RIFAMPIN] | 0.028 µM (≈ 0.023 µg/mL) |  | 
